Experimental data as given in paper PMC3751212 (Clinical Drug Investigation, 2013).
Where two headings read alike, the source gives them in different places.

Assays:
[1] = test system: histamine receptor subtypes H2, H3, and H4; conditions: at a high concentration; cited from earlier work
[2] = single 80 mg oral dose; 95 % CI 3,174.7–6278.4; cited from earlier work
[3] = cited from earlier work
[4] = test system: organic anion transporter 3 (OAT3); conditions: cited from earlier work
Safety evaluations = format: in vivo, human
How it was run: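 Four groups (n = 6) were assigned by iothalamate GFR: >80, 50–80, 30–50 and ≤30 mL/min/1.73 m2. Each subject took one oral 20 mg tablet with 200 mL water after an 8–10 h fast. ECG (12-lead) was recorded pre-dose, 1 and 24 h, with QTcF and QTcB. Vital signs were taken daily. Hematology, biochemistry and urinalysis were done at screening, pre-dose and 72 h. AEs were coded by MedDRA 11.0, and results summarised descriptively.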

[5] = test system: organic anion transporter 1 (OAT1); conditions: cited from earlier work
[6] = format: in vivo, human; conditions: for CL renal / AUC(0-inf) / Cmax / Tmax / AUC(0-t) / CL/F / Vd/F / half-life / k el: human, 20 mg; for CL renal: plasma and urine, CLR; for AUC(0-inf) / Cmax / Tmax / AUC(0-t) / CL/F / Vd/F / half-life / k el: plasma; for AUC(0-t): AUClast, fasted, n = 6; for CL/F: CLP/F; for Vd/F: Vz/F; for half-life: t½β; for k el: λz
How it was run: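 Single oral 20 mg tablet given fasted (8–10 h) to groups of six subjects stratified by iothalamate GFR (>80, 50–80, 30–50, ≤30 mL/min/1.73 m2). Heparinised blood was drawn pre-dose and 0.25–72 h post-dose; plasma was spun at 1,500×g, 4–8 °C, then frozen. AUClast used the trapezoidal rule, AUC∞ = AUClast + Clast/ke, and CLP/F = dose/AUC∞. Ratios to the healthy group came from ln-transformed ANOVA least-squares means with 90 % CI.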

[7] = test system: human breast cancer resistance protein (BCRP); conditions: cited from earlier work
[8] = test system: 30 other receptors (including muscarinic receptors); conditions: at a high concentration; cited from earlier work
[9] = Urine concentrations / urinary excretion of bilastine after a single oral dose; format: in vivo, human; conditions: for Urine concentrations of bilastine: mean ± SD
How it was run: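 Subjects were grouped by iothalamate GFR (n = 6 each) and received one fasted oral 20 mg tablet. Urine was pooled over 0–12, 12–24, 24–48 and 48–72 h post-dose and kept refrigerated during each interval. Total volume was measured per interval, and aliquots were stored at −20 °C. Ae is the total unchanged drug over the whole collection, and CLR = Ae/AUC over a defined period.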

[10] = compared among the renal impairment groups; cited from earlier work
histamine H1 receptor = conditions: animal tissues with a high density of H1 receptors; cited from earlier work
[11] = doses up to 40 mg; cited from earlier work
[12] = test system: organic cation transporter 2 (OCT2); conditions: cited from earlier work
[13] = group 2: mild vs group 1: healthy
[14] = group 3: moderate vs group 1: healthy
[15] = group 4: severe vs group 1: healthy
[16] = po, Group 1: healthy, single oral 20 mg, mean ± SD
[17] = po, Group 2: mild, single oral 20 mg, mean ± SD
[18] = po, Group 3: moderate, single oral 20 mg, mean ± SD
[19] = po, Group 4: severe, single oral 20 mg, mean ± SD
[20] = oral, geometric LS mean, Test group 2: mild, ANOVA
[21] = oral, geometric LS mean, Test group 4: severe, ANOVA

**Q.** Which results are given for CCOCCn1c(C2CCN(CCc3ccc(C(C)(C)C(=O)O)cc3)CC2)nc2ccccc21 [bilastine, 2-[4-(2-(4-(1-(2-ethoxyethyl)-1H-benzimidazol-2-yl)piperidin-1-yl)ethyl)phenyl]-2-methylpropionic acid]?
**A.** affinity for histamine receptor subtypes H2, H3, and H4 [1]: does not show affinity; AUC∞, mean estimated exposure (safety margin) [2]: 4,225.6 ng·h/mL; metabolism [3]: not metabolized; substrate of OAT3 [4]: not a substrate; tolerability (Safety evaluations; 20 mg oral dose, healthy and renally impaired subjects): well-tolerated; subjects with outlier ECG results (Safety evaluations; all 24 subjects, single oral 20 mg): 20.8%; subjects with outlier ECG results (Safety evaluations; each of the mild, moderate, and severe impairment groups): 16.7%; subjects with outlier ECG results (Safety evaluations; healthy group): 33.3%; mean blood glucose concentration (Safety evaluations; mildly impaired group, end of study, reference range 60–115 mg/dL): 120.8 mg/dL; substrate of OAT1 [5]: not a substrate; Clast ([6]; Group 1: healthy, single oral 20 mg, mean ± SD): 0.3 ± 0.1 ng/mL; Clast ([6]; Group 2: mild, single oral 20 mg, mean ± SD): 0.8 ± 0.3 ng/mL; Clast ([6]; Group 3: moderate, single oral 20 mg, mean ± SD): 0.4 ± 0.1 ng/mL; Clast ([6]; Group 4: severe, single oral 20 mg, mean ± SD): 1.5 ± 1.1 ng/mL; amount in the plasma after 24 h relative to Cmax ([6]; all the groups, single oral 20 mg): less than 5 % of the Cmax; AUClast, geometric mean ratio [6, 13]: 1.34; AUC∞, geometric mean ratio [6, 13]: 1.36; Cmax, geometric mean ratio [6, 13]: 1.24; tmax, difference of median values [6, 13]: 0.00; AUClast, geometric mean ratio [6, 14]: 1.94; AUC∞, geometric mean ratio [6, 14]: 1.94; Cmax, geometric mean ratio [6, 14]: 2.00; tmax, difference of median values [6, 14]: 0.75; AUClast, geometric mean ratio [6, 15]: 2.11; AUC∞, geometric mean ratio [6, 15]: 2.15; Cmax, geometric mean ratio [6, 15]: 1.59; tmax, difference of median values [6, 15]: 0.00; CL renal [6, 16]: 145 mL/min; CL renal [6, 17]: 116 mL/min; CL renal [6, 18]: 91.5 mL/min; CL renal [6, 19]: 67.2 mL/min; AUC(0-inf) [6, 20]: 959 ng·h/mL; AUC(0-inf) [6, 21]: 1510 ng·h/mL; Cmax [6, 20]: 167 ng/mL; Cmax [6, 21]: 214 ng/mL; Tmax ([6]; oral, median, Reference (group 1: healthy)): 1.5 h; Tmax ([6]; oral, median, Test group 2: mild): 1.5 h; Tmax ([6]; oral, median, Test group 3: moderate): 2.25 h; Tmax ([6]; oral, median, Test group 4: severe): 1.5 h; AUC(0-t) ([6]; po, Group 1: healthy (GFR >80), single oral 20 mg, mean ± SD): 733 ± 260 ng·h/mL; AUC(0-t) ([6]; po, Group 2: mild renal insufficiency (GFR 50–80), single oral 20 mg, mean ± SD): 947 ± 148 ng·h/mL; AUC(0-t) ([6]; po, Group 3: moderate renal insufficiency (GFR 30–50), single oral 20 mg, mean ± SD): 1380 ng·h/mL; AUC(0-t) ([6]; po, Group 4: severe renal insufficiency (GFR ≤30), single oral 20 mg, mean ± SD): 1650 ng·h/mL; AUC(0-inf) [6, 16]: 737 ± 261 ng·h/mL; AUC(0-inf) [6, 17]: 967 ± 140 ng·h/mL; AUC(0-inf) [6, 18]: 1380 ng·h/mL; AUC(0-inf) [6, 19]: 1710 ng·h/mL; CL/F [6, 16]: 495 mL/min; CL/F [6, 17]: 351 mL/min; CL/F [6, 18]: 248 mL/min; CL/F [6, 19]: 271 mL/min; Cmax [6, 16]: 144 ± 57.8 ng/mL; Cmax [6, 17]: 172 ± 45 ng/mL; Cmax [6, 18]: 271 ± 30.4 ng/mL; Cmax [6, 19]: 229 ± 81.8 ng/mL; Vd/F [6, 16]: 383 ± 122 L; Vd/F [6, 17]: 462 ± 244 L; Vd/F [6, 18]: 223 ± 55.7 L; Vd/F [6, 19]: 351 ± 193 L; Tmax ([6]; po, Group 1: healthy, single oral 20 mg, median (range)): 1.5 h; Tmax ([6]; po, Group 2: mild, single oral 20 mg, median (range)): 1.5 h; Tmax ([6]; po, Group 3: moderate, single oral 20 mg, median (range)): 2.25 h; Tmax ([6]; po, Group 4: severe, single oral 20 mg, median (range)): 1.5 h; half-life [6, 16]: 9.26 ± 2.79 h; half-life [6, 17]: 15.1 ± 7.66 h; half-life [6, 18]: 10.5 ± 2.34 h; half-life [6, 19]: 18.4 ± 11.4 h; k el [6, 16]: 2.21e-05 s⁻¹; k el [6, 17]: 1.65e-05 s⁻¹; k el [6, 18]: 1.92e-05 s⁻¹; k el [6, 19]: 1.39e-05 s⁻¹; substrate of BCRP [7]: not a substrate; affinity for 30 other receptors [8]: does not show affinity; Urine concentrations of bilastine ([9]; 0–12 h, Group 1: healthy, single oral 20 mg): 4,387.5 ± 3,358.4 ng/mL; Urine concentrations of bilastine ([9]; 0–12 h, Group 2: mild): 4,824.1 ± 2,073.0 ng/mL; Urine concentrations of bilastine ([9]; 0–12 h, Group 3: moderate): 7,184.3 ± 3,843.4 ng/mL; Urine concentrations of bilastine ([9]; 0–12 h, Group 4: severe): 3,469.8 ± 2,066.2 ng/mL; Urine concentrations of bilastine ([9]; 12–24 h, Group 1: healthy): 531.7 ± 342.0 ng/mL; Urine concentrations of bilastine ([9]; 12–24 h, Group 2: mild): 597.7 ± 159.2 ng/mL; Urine concentrations of bilastine ([9]; 12–24 h, Group 3: moderate): 472.9 ± 221.9 ng/mL; Urine concentrations of bilastine ([9]; 12–24 h, Group 4: severe): 813.0 ± 567.5 ng/mL; Urine concentrations of bilastine ([9]; 24–48 h, Group 1: healthy): 103.4 ± 38.6 ng/mL; Urine concentrations of bilastine ([9]; 24–48 h, Group 2: mild): 159.3 ± 43.3 ng/mL; Urine concentrations of bilastine ([9]; 24–48 h, Group 3: moderate): 126.7 ± 81.1 ng/mL; Urine concentrations of bilastine ([9]; 24–48 h, Group 4: severe): 260.4 ± 212.1 ng/mL; Urine concentrations of bilastine ([9]; 48–72 h, Group 1: healthy): 20.9 ± 10.0 ng/mL; Urine concentrations of bilastine ([9]; 48–72 h, Group 2: mild): 49.3 ± 40.7 ng/mL; Urine concentrations of bilastine ([9]; 48–72 h, Group 3: moderate): 30.3 ± 7.4 ng/mL; Urine concentrations of bilastine ([9]; 48–72 h, Group 4: severe): 97.8 ± 69.3 ng/mL; time by which urinary excretion was essentially complete ([9]; single oral 20 mg, most excreted in the first 12 h): up to 72 h; plasma protein binding [10]: comparable values were found among the renal impairment groups; affinity for H1 receptors relative to cetirizine (histamine H1 receptor): three times higher; affinity for H1 receptors relative to fexofenadine (histamine H1 receptor): five times higher; sedative or psychomotor effects [11]: No sedative or psychomotor effects were detected; substrate of OCT2 [12]: not a substrate
